The values below come from ChEMBL document CHEMBL2321664, “L-Aminoacyl-triazine derivatives are isoform-selective PI3Kβ inhibitors that target non-conserved Asp862 of PI3Kβ” (ACS Med Chem Lett, 2013).

The target of assay [1] is T1, Phosphatidylinositol 4,5-bisphosphate 3-kinase catalytic subunit delta isoform (Homo sapiens, UniProt O00329).
T1 sequence (O00329 whole entry): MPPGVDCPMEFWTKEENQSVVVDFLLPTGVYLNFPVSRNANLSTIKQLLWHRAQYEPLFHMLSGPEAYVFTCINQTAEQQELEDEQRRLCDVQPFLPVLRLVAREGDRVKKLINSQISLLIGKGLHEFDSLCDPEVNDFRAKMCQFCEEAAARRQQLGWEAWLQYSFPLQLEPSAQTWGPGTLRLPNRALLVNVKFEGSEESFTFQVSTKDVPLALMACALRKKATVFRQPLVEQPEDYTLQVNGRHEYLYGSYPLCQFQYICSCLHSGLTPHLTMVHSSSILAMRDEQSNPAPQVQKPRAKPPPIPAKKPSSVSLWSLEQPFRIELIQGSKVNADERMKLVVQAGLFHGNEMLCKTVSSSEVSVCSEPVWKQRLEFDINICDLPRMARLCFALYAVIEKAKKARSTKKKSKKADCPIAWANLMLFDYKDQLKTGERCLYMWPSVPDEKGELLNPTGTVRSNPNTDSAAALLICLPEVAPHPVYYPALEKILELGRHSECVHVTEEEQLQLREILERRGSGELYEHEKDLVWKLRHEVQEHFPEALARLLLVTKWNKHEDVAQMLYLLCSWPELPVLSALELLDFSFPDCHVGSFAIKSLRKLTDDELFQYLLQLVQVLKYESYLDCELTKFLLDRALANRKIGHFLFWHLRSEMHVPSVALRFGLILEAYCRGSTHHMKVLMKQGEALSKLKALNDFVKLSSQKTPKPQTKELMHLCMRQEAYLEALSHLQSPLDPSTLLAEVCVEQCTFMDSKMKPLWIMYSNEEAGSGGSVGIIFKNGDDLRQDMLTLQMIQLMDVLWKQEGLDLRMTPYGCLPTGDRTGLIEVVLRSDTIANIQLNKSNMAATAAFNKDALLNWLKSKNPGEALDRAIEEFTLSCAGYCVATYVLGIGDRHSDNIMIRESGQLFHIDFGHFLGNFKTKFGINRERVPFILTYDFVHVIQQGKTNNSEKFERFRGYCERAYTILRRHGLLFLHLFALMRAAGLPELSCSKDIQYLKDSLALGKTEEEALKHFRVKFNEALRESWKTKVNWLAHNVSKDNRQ
As to the kind of experiment: Inhibition of PI3K-delta (unknown origin) assessed as decrease in ATP consumption using phosphatidylinositol bisphosphate and 10 uM ATP as substrate measured after 60 mins by luminescence assay.

The target in assay [2] is T2, Phosphatidylinositol 4,5-bisphosphate 3-kinase catalytic subunit beta isoform (Homo sapiens, UniProt P42338). As to the kind of experiment: Inhibition of PI3K-beta (unknown origin) assessed as decrease in ATP consumption using phosphatidylinositol bisphosphate and 10 uM ATP as substrate measured after 60 mins by luminescence assay.
Assay [3] concerns the target Phosphatidylinositol 4,5-bisphosphate 3-kinase catalytic subunit gamma isoform (Homo sapiens, UniProt P48736). As to the kind of experiment: Inhibition of PI3K-gamma (unknown origin) assessed as decrease in ATP consumption using phosphatidylinositol bisphosphate and 10 uM ATP as substrate measured after 60 mins by luminescence assay.
Assay [4] concerns the target Phosphatidylinositol 4,5-bisphosphate 3-kinase catalytic subunit alpha isoform (Homo sapiens, UniProt P42336). As to the kind of experiment: Inhibition of PI3K-alpha (unknown origin) assessed as decrease in ATP consumption using phosphatidylinositol bisphosphate and 10 uM ATP as substrate measured after 60 mins by luminescence assay.
For assay [5], the target named is T2, Phosphatidylinositol 4,5-bisphosphate 3-kinase catalytic subunit beta isoform. As to the kind of experiment: Inhibition of wild type PI3K-beta (unknown origin) assessed as decrease in ATP consumption using phosphatidylinositol bisphosphate and 100 uM ATP as substrate measured after 60 mins by luminescence assay. In outline: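 Kinase-Glo read-out with 100 μM ATP, run alongside the D862Q mutant and the wild-type and reciprocal-mutant PI3Kα forms. IC50 is the mean of at least two duplicate experiments.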

The target of assay [6] is Phosphatidylinositol 4,5-bisphosphate 3-kinase catalytic subunit beta isoform (Homo sapiens, UniProt P42338, D862Q). As to the kind of experiment: Inhibition of recombinant PI3K-beta D862Q mutant (unknown origin) expressed in baculovirus infected Sf21 cells assessed as decrease in ATP consumption using phosphatidylinositol bisphosphate and 100 uM ATP as substrate measured after 60 mins by luminescence assay. The gist of the method: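 Kinase-Glo luminescent read-out of kinase activity with 100 μM ATP. Run alongside the wild-type PI3Kβ enzyme and the wild-type and reciprocal-mutant PI3Kα enzymes. IC50 values are means of at least two duplicate experiments.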

In assay [7] the target is RAC-alpha serine/threonine-protein kinase (Homo sapiens, UniProt P31749). As to the kind of experiment: Inhibition of IGF-1 induced Akt phosphorylation in PTEN-deficient human MDA-MB-468 cells pretreated for 2 hrs before IGF1 induction measured after 15 mins by Western blot analysis. The class given is cell-based. On the technique in general: Immunoblotting shows a protein as a band on a membrane.
Chain of RAC-alpha serine/threonine-protein kinase (P31749 whole entry): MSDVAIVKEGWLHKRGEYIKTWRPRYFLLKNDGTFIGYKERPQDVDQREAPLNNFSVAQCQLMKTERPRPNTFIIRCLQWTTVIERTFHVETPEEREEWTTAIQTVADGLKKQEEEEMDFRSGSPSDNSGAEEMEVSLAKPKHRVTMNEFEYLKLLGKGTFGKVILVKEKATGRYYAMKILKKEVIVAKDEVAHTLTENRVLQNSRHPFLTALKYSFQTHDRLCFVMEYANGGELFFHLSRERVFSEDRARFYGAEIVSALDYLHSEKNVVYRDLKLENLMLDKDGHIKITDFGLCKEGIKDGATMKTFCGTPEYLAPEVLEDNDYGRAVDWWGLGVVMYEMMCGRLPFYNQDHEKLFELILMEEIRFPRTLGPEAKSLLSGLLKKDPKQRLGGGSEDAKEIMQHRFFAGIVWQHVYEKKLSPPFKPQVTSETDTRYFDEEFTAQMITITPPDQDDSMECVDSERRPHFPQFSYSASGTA

Chain of Phosphatidylinositol 4,5-bisphosphate 3-kinase catalytic subunit beta isoform (Homo sapiens, UniProt P42338, D862Q) (P42338 whole entry D862Q, canonical isoform): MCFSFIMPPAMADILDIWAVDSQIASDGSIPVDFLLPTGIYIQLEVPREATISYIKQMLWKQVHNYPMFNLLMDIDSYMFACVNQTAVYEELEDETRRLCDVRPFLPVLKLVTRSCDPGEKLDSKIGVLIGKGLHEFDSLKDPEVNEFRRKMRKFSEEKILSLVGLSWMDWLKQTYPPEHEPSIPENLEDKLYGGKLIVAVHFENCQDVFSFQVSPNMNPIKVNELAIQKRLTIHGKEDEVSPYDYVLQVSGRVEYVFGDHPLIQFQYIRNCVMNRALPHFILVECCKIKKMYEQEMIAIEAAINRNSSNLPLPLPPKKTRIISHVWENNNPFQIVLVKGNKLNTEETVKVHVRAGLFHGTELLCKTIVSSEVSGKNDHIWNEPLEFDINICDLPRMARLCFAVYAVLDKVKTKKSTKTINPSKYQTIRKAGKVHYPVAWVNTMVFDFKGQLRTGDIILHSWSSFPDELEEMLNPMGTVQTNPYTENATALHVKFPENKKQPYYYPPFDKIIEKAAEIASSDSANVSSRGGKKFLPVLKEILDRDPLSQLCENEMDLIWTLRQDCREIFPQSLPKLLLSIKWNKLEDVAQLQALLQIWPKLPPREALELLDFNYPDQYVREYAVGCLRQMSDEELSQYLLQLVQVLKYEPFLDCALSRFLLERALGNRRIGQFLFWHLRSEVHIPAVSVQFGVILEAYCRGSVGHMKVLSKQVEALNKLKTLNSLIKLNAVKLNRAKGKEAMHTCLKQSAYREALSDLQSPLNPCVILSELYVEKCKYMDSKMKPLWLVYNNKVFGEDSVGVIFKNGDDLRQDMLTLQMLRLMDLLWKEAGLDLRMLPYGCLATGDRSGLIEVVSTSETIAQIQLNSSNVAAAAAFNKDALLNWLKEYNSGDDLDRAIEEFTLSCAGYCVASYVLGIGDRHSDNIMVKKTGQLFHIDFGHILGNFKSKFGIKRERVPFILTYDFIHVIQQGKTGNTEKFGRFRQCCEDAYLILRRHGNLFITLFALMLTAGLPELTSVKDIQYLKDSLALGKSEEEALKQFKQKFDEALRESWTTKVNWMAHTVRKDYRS
Chain of Phosphatidylinositol 4,5-bisphosphate 3-kinase catalytic subunit alpha isoform (P42336 whole entry, canonical isoform): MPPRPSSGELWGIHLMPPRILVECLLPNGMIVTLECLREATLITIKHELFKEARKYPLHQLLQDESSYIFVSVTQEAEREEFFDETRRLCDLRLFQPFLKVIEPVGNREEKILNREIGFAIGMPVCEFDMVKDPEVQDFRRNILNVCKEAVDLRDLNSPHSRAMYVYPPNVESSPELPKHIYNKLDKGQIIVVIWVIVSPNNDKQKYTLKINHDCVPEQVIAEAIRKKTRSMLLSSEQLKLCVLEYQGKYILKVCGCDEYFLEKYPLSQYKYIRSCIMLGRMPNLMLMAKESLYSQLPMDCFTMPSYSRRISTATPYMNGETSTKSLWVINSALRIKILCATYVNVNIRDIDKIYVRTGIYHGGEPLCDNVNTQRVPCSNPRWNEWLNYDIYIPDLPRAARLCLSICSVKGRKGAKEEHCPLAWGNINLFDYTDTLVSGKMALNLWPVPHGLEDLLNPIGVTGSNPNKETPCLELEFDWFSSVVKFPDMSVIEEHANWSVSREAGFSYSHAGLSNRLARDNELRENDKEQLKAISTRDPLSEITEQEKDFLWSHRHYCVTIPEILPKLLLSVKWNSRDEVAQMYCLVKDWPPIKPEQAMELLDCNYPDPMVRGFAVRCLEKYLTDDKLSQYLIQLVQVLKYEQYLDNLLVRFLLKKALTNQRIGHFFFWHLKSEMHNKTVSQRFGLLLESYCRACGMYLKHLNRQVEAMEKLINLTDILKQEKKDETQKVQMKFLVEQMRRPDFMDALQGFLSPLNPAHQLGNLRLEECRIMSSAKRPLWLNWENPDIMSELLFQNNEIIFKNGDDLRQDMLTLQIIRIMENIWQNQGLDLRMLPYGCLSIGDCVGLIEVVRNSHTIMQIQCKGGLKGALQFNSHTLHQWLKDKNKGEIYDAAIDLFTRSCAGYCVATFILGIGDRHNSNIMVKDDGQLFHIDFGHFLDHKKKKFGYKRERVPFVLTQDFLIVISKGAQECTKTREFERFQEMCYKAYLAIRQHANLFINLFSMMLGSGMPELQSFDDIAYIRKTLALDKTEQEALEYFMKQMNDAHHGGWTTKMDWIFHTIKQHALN
Chain of Phosphatidylinositol 4,5-bisphosphate 3-kinase catalytic subunit gamma isoform (P48736 whole entry, canonical isoform): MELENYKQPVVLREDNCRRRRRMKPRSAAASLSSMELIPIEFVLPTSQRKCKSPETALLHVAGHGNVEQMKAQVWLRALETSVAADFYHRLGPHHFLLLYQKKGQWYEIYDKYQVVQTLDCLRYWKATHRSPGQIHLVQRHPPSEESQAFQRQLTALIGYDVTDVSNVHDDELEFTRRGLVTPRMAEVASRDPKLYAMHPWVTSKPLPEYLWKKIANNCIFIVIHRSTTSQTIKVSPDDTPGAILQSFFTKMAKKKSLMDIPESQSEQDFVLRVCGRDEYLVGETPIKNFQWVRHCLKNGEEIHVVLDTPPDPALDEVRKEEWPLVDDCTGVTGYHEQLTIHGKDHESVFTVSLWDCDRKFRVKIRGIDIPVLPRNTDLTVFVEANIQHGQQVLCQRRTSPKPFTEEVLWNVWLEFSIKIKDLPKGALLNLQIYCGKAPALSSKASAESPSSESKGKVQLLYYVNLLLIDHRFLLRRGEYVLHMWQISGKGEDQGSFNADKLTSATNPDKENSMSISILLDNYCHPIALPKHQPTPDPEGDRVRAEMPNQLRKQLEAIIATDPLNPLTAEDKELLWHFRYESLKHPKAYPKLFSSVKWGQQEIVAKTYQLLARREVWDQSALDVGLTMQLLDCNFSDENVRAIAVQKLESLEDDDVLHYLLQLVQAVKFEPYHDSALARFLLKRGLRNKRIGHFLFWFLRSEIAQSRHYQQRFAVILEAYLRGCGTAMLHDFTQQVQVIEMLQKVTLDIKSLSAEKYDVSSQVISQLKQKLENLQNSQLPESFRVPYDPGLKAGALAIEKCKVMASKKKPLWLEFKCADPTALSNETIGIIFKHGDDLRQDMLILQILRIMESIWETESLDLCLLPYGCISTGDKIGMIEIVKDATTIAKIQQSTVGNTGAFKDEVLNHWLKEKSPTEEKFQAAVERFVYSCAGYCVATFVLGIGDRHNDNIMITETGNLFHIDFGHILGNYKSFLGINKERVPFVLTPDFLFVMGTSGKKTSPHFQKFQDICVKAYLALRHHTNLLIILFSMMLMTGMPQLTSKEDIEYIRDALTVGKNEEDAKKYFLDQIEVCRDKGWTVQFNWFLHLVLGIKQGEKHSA
T2 sequence (P42338 whole entry, canonical isoform): as the sequence (P42338 whole entry D862Q, canonical isoform) above, with Q862D counted along it

For `C[C@@H](N)C(=O)N1CCN(c2nc(N3CCOCC3)nc(-n3c(C(F)F)nc4ccccc43)n2)CC1`, the half-maximal inhibitory concentration (IC50) (commonly the concentration needed to halve the response being measured) in assay [1] amounted to 70 nM; in assay [2] it was 1000 nM; in assay [3] it was 2000 nM.
The matching figures for `N[C@H](Cc1ccccc1)C(=O)N1CCN(c2nc(N3CCOCC3)nc(-n3c(C(F)F)nc4ccccc43)n2)CC1`: 3600 nM, above 10000 nM and above 10000 nM.
With `NCC(=O)N1CCN(c2nc(N3CCOCC3)nc(-n3c(C(F)F)nc4ccccc43)n2)CC1`, the half-inhibitory concentration (IC50) in assay [1] turned out to be 110 nM; in assay [2] it was 35 nM; in assay [4] it was 1500 nM; in assay [3], 9900 nM.
The matching figures for `N[C@@H](Cc1ccc(O)cc1)C(=O)N1CCN(c2nc(N3CCOCC3)nc(-n3c(C(F)F)nc4ccccc43)n2)CC1`: 1200 nM, 220 nM, 3300 nM and above 10000 nM.
Take `NCCC(=O)N1CCN(c2nc(N3CCOCC3)nc(-n3c(C(F)F)nc4ccccc43)n2)CC1`: the IC50 in assay [1] amounted to 58 nM; in assay [2] it was 98 nM; in assay [4], 720 nM; in assay [3] it was 3900 nM.
In the same order, the values of `CN[C@@H](C)C(=O)N1CCN(c2nc(N3CCOCC3)nc(-n3c(C(F)F)nc4ccccc43)n2)CC1` are 290 nM, 260 nM, 1500 nM and 8000 nM.
Take `CC(=O)NCC(=O)N1CCN(c2nc(N3CCOCC3)nc(-n3c(C(F)F)nc4ccccc43)n2)CC1`: the concentration for half-maximal inhibition (IC50) turned out to be 26 nM in assay [1], 54 nM in assay [2], 42 nM in assay [4] and 380 nM in assay [3].
In the same order, the values of `O=C([C@@H]1CCCN1)N1CCN(c2nc(N3CCOCC3)nc(-n3c(C(F)F)nc4ccccc43)n2)CC1` are 390 nM, 26 nM, 2200 nM and above 10000 nM.
As for `C[C@H](N)C(=O)N1CCN(c2nc(N3CCOCC3)nc(-n3c(C(F)F)nc4ccccc43)n2)CC1`, the IC50 in assay [1] was found to be 490 nM; in assay [2] it was 31 nM; in assay [5], 62 nM; in assay [6] it was 890 nM.
With `N[C@@H](Cc1ccccc1)C(=O)N1CCN(c2nc(N3CCOCC3)nc(-n3c(C(F)F)nc4ccccc43)n2)CC1`, the half-maximal inhibitory concentration (IC50) is 2200 nM in assay [1]; 63 nM in assay [2]; 74 nM in assay [5]; below 10 nM in assay [7]; 6000 nM in assay [6]. Further, the inhibition result in assay [7] was “Dose-dependent effect”.
For `CC[C@H](C)[C@H](N)C(=O)N1CCN(c2nc(N3CCOCC3)nc(-n3c(C(F)F)nc4ccccc43)n2)CC1`, the concentration for half-maximal inhibition (IC50) was 1000 nM in assay [1]; 67 nM in assay [2]; 140 nM in assay [5]; 1400 nM in assay [6]; above 10000 nM in assay [3].
As to `CN(C)CC(=O)N1CCN(c2nc(N3CCOCC3)nc(-n3c(C(F)F)nc4ccccc43)n2)CC1`, the IC50 was 330 nM in assay [1], 2400 nM in assay [2], 1600 nM in assay [4] and above 10000 nM in assay [3].
Take `NCCCC[C@H](N)C(=O)N1CCN(c2nc(N3CCOCC3)nc(-n3c(C(F)F)nc4ccccc43)n2)CC1`: the IC50 in assay [1] was 670 nM; in assay [2], 50 nM; in assay [4], 2300 nM; in assay [3], above 10000 nM.
